PDI inh – inhibitors of human PDI, primary screen, biochemical, turbidity, single point, plate reader; Protein disulfide-isomerase (Homo sapiens), P07237; actives 0.052% (n = 350,000); inhibition, % at 10 µM; PDI insulin aggregation turbidity, A650, 90 min;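 active = mean inhibition across replicates of 30% or more, whatever share of single replicates reach that level; inconclusive = mean inhibition below 30% while every single replicate reaches 30%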
C2C12 statin – suppressors of statin myotoxicity in C2C12 myotubes, primary screen, cell-based, single point, plate reader; C2C12 myotubes + simvastatin, ATP luminescence, 48 h; scaled: DMSO 0, geranylgeraniol control 100; rescue of ATP level, % at 7.49 µM; actives 0.78% (n = 330,000); AID 602340, 2012;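 active = mean ATP rescue above about 67%, or every replicate alone reaching that limit, limit read from the data, passing the limit was not always enough; inconclusive = no clear call, values can overlap the other calls; inactive = mean under the limit and some replicate under it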;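 note: myotubes were challenged with 10 µM simvastatin during compound exposure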
DENV2 CPE rescue – inhibitors of DENV2 cytopathic effect, primary screen, cell-based, plate reader, single concentration; AID 651640, 2012; actives 1.7% (n = 350,000); DENV2-infected cells, cytopathic effect rescue; CPE inhibition, % at 9.99 µM; in the data active = CPE inhibition above about 20%, passing the limit was not always enough; inconclusive = no clear call, values can overlap the other calls; tested in BHK-21 cells
ERp5 inh – inhibitors of ERp5-driven insulin aggregation, primary screen, biochemical, turbidity, absorbance 650 nm, single point. AID 651711, 2012. 90 min. Protein disulfide-isomerase A6 (Homo sapiens), Q15084. inhibition, % at 9.99 µM. actives 0.05% (n = 350,000);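 active = mean replicate inhibition above about 25%, with every replicate also reaching it, limit read from the data, passing the limit was not always enough; inconclusive = only one of those two criteria met; inactive = neither criterion met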
Target sequence (Q15084 whole entry, looked up): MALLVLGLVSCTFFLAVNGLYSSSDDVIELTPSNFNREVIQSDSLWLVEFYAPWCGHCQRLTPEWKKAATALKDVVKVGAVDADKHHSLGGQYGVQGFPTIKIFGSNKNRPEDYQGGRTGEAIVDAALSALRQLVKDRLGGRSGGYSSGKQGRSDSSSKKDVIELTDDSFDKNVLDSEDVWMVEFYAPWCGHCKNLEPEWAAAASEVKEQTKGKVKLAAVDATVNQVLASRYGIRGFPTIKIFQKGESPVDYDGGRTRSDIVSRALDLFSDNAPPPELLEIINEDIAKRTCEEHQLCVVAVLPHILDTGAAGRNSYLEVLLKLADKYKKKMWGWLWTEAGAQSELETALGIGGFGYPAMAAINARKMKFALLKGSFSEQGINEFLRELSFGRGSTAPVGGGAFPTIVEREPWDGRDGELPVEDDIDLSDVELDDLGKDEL
Cneo AK release – Cryptococcus neoformans cell lysis inducers, primary screen, AK release luminescence, single concentration; AID 651654, 2012; actives 0.2% (n = 360,000); lysis activity, % at 15 µM; C. neoformans lysis, adenylate kinase release luminescence, 4 h; normalised: neutral wells 0, clomiphene wells 100;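 active = mean lysis activity across replicates of at least 80%, whatever share of replicates individually reach that level; inactive = mean lysis activity below 80%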
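Assay system: Cryptococcus neoformans yeast cells / Dosing: single-point compound dose / Timing: 4 h at 37 °C static, read 1 h later / Measured by: luminescence of released adenylate kinase using an AK detection reagent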
CFTR F508del cor – F508del CFTR correction, initial screen, CFBE line, single point. CFBE cells, YFP halide quenching; stimulated with forskolin plus potentiator P3; % fluorescence drop versus neutral controls. activity (quench increase), % at 7.58 µM. actives 0.36% (n = 350,000);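 active = mean added fluorescence quench of at least 8% versus neutral control, with both replicates also reaching 8%; inconclusive = only one of the mean or replicate conditions met; inactive = mean below 8% and not both replicates reaching 8%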;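 note: cells transiently co-express mutant CFTR-F508del with the halide-sensitive YFP; corrector assay measuring rescue of mutant channel to the surface after 24 h compound exposure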
Of the large screens only hits and unclear results are named; the others gave an inactive call. Rows were chosen to be rich in hits. Some 2.3% of all compounds tested hit in one or more screens of this group.

CC(=O)N(C[C@H]1N[C@H](CO)[C@H]1c1ccc(-c2ccc(F)cc2)cc1)C(C)C	DENV2 CPE rescue 64 (no result: PDI inh)
COc1ccc2c3c(n(C)c2c1)[C@@H](CO)N(C(=O)Nc1ccc(F)cc1)CC31CCN(C(=O)Cc2ccncc2)CC1	DENV2 CPE rescue 40 (no result: PDI inh, C2C12 statin, Cneo AK release)
Cc1noc(C)c1S(=O)(=O)Nc1cccc2c1O[C@H](CN(C)C(=O)Nc1ccccc1)[C@H](C)CN([C@H](C)CO)C2=O	none (no result: PDI inh)
COc1ccc(S(=O)(=O)N(C)C[C@@H]2Oc3ccc(NC(=O)Cn4cnnn4)cc3C(=O)N([C@H](C)CO)C[C@@H]2C)cc1	none (no result: PDI inh, C2C12 statin)
CN(C)CC(=O)N1[C@@H]2c3cccc(=O)n3C[C@H]1[C@H](CO)[C@H]2C(=O)NCc1ccccc1	DENV2 CPE rescue 20 (no result: PDI inh, CFTR F508del cor)
CCC(=O)N1[C@@H]2c3cccc(=O)n3C[C@H]1[C@H](CO)[C@H]2C(=O)N1CCCCC1	none (no result: PDI inh)
CC(C)NC(=O)N[C@@H]1CC[C@H](CCNS(=O)(=O)c2ccc(F)cc2)O[C@@H]1CO	none (no result: PDI inh)
C[C@@H]1CN([C@H](C)CO)C(=O)c2cc(C#Cc3ccncc3)cnc2O[C@H]1CN(C)CC1CCCC1	none (no result: PDI inh)
Cc1noc(C)c1S(=O)(=O)Nc1cccc2c1O[C@H](CN(C)S(=O)(=O)c1ccccc1)[C@H](C)CN([C@H](C)CO)C2=O	DENV2 CPE rescue 54 (no result: PDI inh)
CCCCCC(=O)N1C[C@@H](O)[C@H](n2cc(COC(=O)c3ccccc3)nn2)C[C@@H]1c1ccc(C)cc1	DENV2 CPE rescue 74 (no result: Cneo AK release)
C[C@@H]1CCCCO[C@H](CN(C)Cc2ccccc2)[C@@H](C)CN([C@H](C)CO)C(=O)c2cc(NC(=O)Nc3ccc(F)cc3)ccc2O1	none (no result: PDI inh, C2C12 statin)
CO[C@@H]1CN(C)C(=O)c2cc(NS(=O)(=O)c3ccccc3C)ccc2OC[C@@H](C)N(S(C)(=O)=O)C[C@H]1C	none (no result: PDI inh)
COc1ccc(-c2cc(C(F)F)n3ncc(C(=O)N4CCc5ccccc54)c3n2)cc1	CFTR F508del cor 14
C=CCn1c(C)nnc1SCC(=O)NC1CC1	DENV2 CPE rescue 93
C[C@@H]1CN([C@H](C)CO)C(=O)c2cc(N(C)C)ccc2O[C@@H](C)CCCCO[C@@H]1CN(C)C(=O)Cc1ccccc1	none (no result: PDI inh)
CCC(=O)N[C@@H]1CC[C@@H](CCn2cc(C3CC3)nn2)O[C@@H]1CO	none (no result: PDI inh)
COC(=O)Cn1c(C(=O)N(C)C)cc2c1C[C@H]1CN(C(=O)c3ccccc3)[C@@](Cc3ccc(F)cc3)(C(=O)OC)[C@@H]21	DENV2 CPE rescue 63 (no result: PDI inh, C2C12 statin, Cneo AK release)
COc1cc2sc3ccc(C#Cc4ccccn4)cc3c(=O)c2cc1OC	DENV2 CPE rescue 23
COc1cc(OC)c(-c2c3cc(O)c(=O)cc-3oc3cc(O)c(O)cc23)cc1OC	CFTR F508del cor 20.7 (no result: C2C12 statin, Cneo AK release)
C[C@H]1CN([C@@H](C)CO)C(=O)c2cccc(NS(=O)(=O)c3ccc(Cl)cc3)c2O[C@@H]1CN(C)CC1CC1	Cneo AK release 89 (no result: PDI inh)
CC(C)NC(=O)Nc1cccc2c1O[C@@H](CN(C)C(=O)NC(C)C)[C@@H](C)CN([C@@H](C)CO)C2=O	DENV2 CPE rescue 66 (no result: PDI inh)
Nc1c(/C=C2/C=CC(=O)C(O)=C2)c(=O)nc2sc(CC(=O)N3CCOCC3)nn12	DENV2 CPE rescue 31
O=C(O)CC(=O)Nc1cc(Cl)ccc1O	none (no result: DENV2 CPE rescue, ERp5 inh, CFTR F508del cor)
C[C@H]1CN([C@@H](C)CO)C(=O)c2cc(C#CC3CC3)cnc2O[C@@H]1CN(C)C	DENV2 CPE rescue 69 (no result: PDI inh)
COc1ccc(COC[C@@]23Oc4ccccc4[C@@H](NC(=O)N2C)[C@H]3CO)cc1	none (no result: PDI inh, C2C12 statin)
O=C(C[C@@H]1C[C@@H]2c3cc(NC(=O)Nc4ccc(F)cc4)ccc3O[C@@H]2[C@H](CO)O1)NCC1CC1	none (no result: PDI inh, ERp5 inh)
CCCC#Cc1ccc2c(c1)O[C@H](CN(C)C(=O)c1ccccn1)[C@H](C)CN([C@@H](C)CO)S2(=O)=O	none (no result: PDI inh)
Cc1nc(-c2cccc(S(=O)(=O)N3CC(C)CC(C)C3)c2)cs1 (stereo not given)	none (no result: C2C12 statin, DENV2 CPE rescue, ERp5 inh, Cneo AK release, CFTR F508del cor)
COC(=O)c1nn(C23CC4CC(CC(C4)C2)C3)c2c1C(=O)N(c1ccc(Br)cc1)C2=O	C2C12 statin 68 (no result: DENV2 CPE rescue, ERp5 inh, CFTR F508del cor)
Cc1cc(NC(=O)Cn2c(=O)oc3ccc(Cl)cc32)no1	DENV2 CPE rescue 45
COc1cccc(S(=O)(=O)N2C[C@@H](O)COC[C@H]3O[C@H](CC(=O)Nc4ccccc4)CC[C@@H]32)c1	Cneo AK release 112 (no result: PDI inh)
Cc1ccc(S(=O)(=O)Nc2ccc3c(c2)CC(=O)N([C@H](C)CO)C[C@@H](C)[C@H](CN(C)Cc2ccc(Oc4ccccc4)cc2)O3)cc1	DENV2 CPE rescue 59 (no result: PDI inh)
O=C(CCc1nnc(Cc2c[nH]c3ccccc23)o1)NCCC1CCCCO1 (stereo not given)	DENV2 CPE rescue 54
C[C@@H]1CN([C@@H](C)CO)C(=O)c2cc(NC(=O)Nc3ccc(F)cc3)ccc2O[C@@H](C)CCCCO[C@H]1CN(C)Cc1ccccc1	DENV2 CPE rescue 40 (no result: PDI inh, C2C12 statin)
COc1cccc(S(=O)(=O)Nc2ccc3c(c2)[C@H]2C[C@@H](CC(=O)NCc4cccc(F)c4)O[C@H](CO)[C@H]2O3)c1	none (no result: PDI inh)
O=C(NCc1nnnn1-c1ccc(F)cc1)c1ccc2ccccc2c1	none
O=C(Nc1ccc(F)cc1)Nc1ccc2c(c1)[C@H]1C[C@@H](CC(=O)N3CCOCC3)O[C@@H](CO)[C@H]1O2	none (no result: PDI inh)
COCC#Cc1ccc2c(c1)O[C@H](CN(C)S(=O)(=O)c1ccc(OC)cc1)[C@@H](C)CN([C@H](C)CO)S2(=O)=O	DENV2 CPE rescue inconclusive (no result: PDI inh)
O=C(CN1CCC(C(O)(c2ccccc2)c2ccccc2)CC1)Nc1cc(Cl)ccc1Cl	C2C12 statin 90
CCCCCCC(=O)N1CCN(c2cc3c(cc2F)c(=O)c(C(=O)O)cn3CC)CC1	C2C12 statin 153 (no result: DENV2 CPE rescue, ERp5 inh, CFTR F508del cor)
CN(C(=O)c1cccc(NC(=O)Cc2ccc(NC(=O)C3CCN(C(=O)C4CC4)CC3)cc2)c1)C1CCCC1	DENV2 CPE rescue 47
